Experimental data published in ChEMBL document CHEMBL1250465, “A new metabotropic glutamate receptor agonist with in vivo anti-allodynic activity” (Bioorg Med Chem, 2010).
The source made the active and inactive calls.

How the values were obtained:
[1] = test system: Rattus norvegicus; assay: Antiallodynic activity against von Frey hair mechanically stimulated neuropathic pain in Sprague-Dawley rat assessed as increase of response threshold at 500 nmol dosed intrathecally after 24 hrs; type: functional, organism-based
How it was run: (§1)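 Male Sprague-Dawley rats with chronic constriction injury of the left sciatic nerve, dosed 16 days after surgery. Intrathecal dosing under isoflurane, with vehicle as control. Blinded von Frey testing of both hind paws before dosing and at 1, 3 and 24 h. 50% withdrawal threshold in g from a Gaussian integral psychometric fit by maximum likelihood; n = 6.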

[2] = test system: Rattus norvegicus; assay: Antiallodynic activity against von Frey hair mechanically stimulated neuropathic pain in Sprague-Dawley rat assessed as increase of response threshold at 50 nmol dosed intrathecally after 24 hrs relative to control; type: functional; details: in the assay text read “after 3 hrs” for “after 24 hrs”; how it was run: as §1
[3] = test system: Rattus norvegicus; assay: Antiallodynic activity against von Frey hair mechanically stimulated neuropathic pain in Sprague-Dawley rat assessed as increase of response threshold at 250 nmol dosed intrathecally after 24 hrs relative to control; type: functional; details: in the assay text read “after 3 hrs” for “after 24 hrs”; how it was run: as §1
[4] = test system: Rattus norvegicus; assay: Antiallodynic activity against von Frey hair mechanically stimulated neuropathic pain in intrathecally dosed Sprague-Dawley rat assessed as increase of response threshold after 3 hrs; type: functional, organism-based; how it was run: as §1
[5] = Displacement of [3H]AMPA from AMPA receptor in Sprague-Dawley rat brain synaptic membranes after 30 mins; type: cell membranes, Membrane
How it was run: (§2)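 Adult male Sprague-Dawley rat cortex synaptic membranes, washed four times in ice-cold pH 7.4 buffer at about 0.4–0.5 mg protein/mL. AMPA: 5 nM [3H]AMPA in 30 mM Tris-HCl/2.5 mM CaCl2 with 100 mM KSCN. Kainate: 5 nM [3H]KAIN in 50 mM Tris-HCl. NMDA: 2 nM [3H]CGP39653 in 50 mM Tris-HCl/2.5 mM CaCl2. Nonspecific binding set with 1 mM (S)-Glu.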

[6] = Displacement of [3H]KAIN from kainate receptor in Sprague-Dawley rat brain synaptic membranes after 60 mins; type: cell membranes, Membrane; how it was run: as §2
[7] = biological target: Glutamate NMDA receptor; assay: Displacement of [3H]CGP39653 from NMDA receptor in Sprague-Dawley rat brain synaptic membranes after 60 mins; type: cell membranes, Membrane; how it was run: as §2
[8] = biological target: Metabotropic glutamate receptor 1 (Homo sapiens, UniProt Q13255); assay: Agonist activity at mGlu1 receptor expressed in CHO cells assessed as myo-[2-3H]Inositol turnover by scintillation counting; type: functional, cell-based
How it was run: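 CHO cells stably expressing receptor, washed with DPBS, preincubated 30 min at 37 °C in HBSS with 20 mM HEPES, 1 mM CaCl2, 1 mM MgCl2, 0.85 mg/mL LiCl, pH 7.4; compound added for 30 min at 37 °C. Stopped with ice-cold 10 mM formic acid, 30 min at 4 °C. [3H]IP measured with yttrium silicate SPA beads; counts per minute read.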

[9] = biological target: T1, Metabotropic glutamate receptor 2 (Homo sapiens, UniProt Q14416); assay: Agonist activity at mGlu2 receptor expressed in CHO cells assessed as inhibition of forskolin-induced increase of cAMP level; type: functional, cell-based
How it was run: (§3)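 CHO cells grown in DMEM GlutaMAX-I, 10% dialyzed FBS, 2.5 g/L L-proline, seeded 26,000/well 24 h before. After a 20 min, 37 °C preincubation in DPBS with 1 mM CaCl2, 1 mM MgCl2, 1 mM IBMX, compound plus 25 µM forskolin was given for 10 min at 37 °C. Stopped with ice-cold sodium acetate pH 6.2, 0.1% Triton X-100, 0.1 mM IBMX; cAMP by radioimmunoassay.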

[10] = biological target: Metabotropic glutamate receptor 4 (Homo sapiens, UniProt Q14833); assay: Agonist activity at mGlu4 receptor expressed in CHO cells assessed as inhibition of forskolin-induced increase of cAMP level; type: functional, cell-based; how it was run: as §3
[11] = test system: Rattus norvegicus; assay: Antiallodynic activity against von Frey hair mechanically stimulated neuropathic pain in Sprague-Dawley rat assessed as increase of response threshold at 500 nmol dosed intrathecally after 1 hr; type: functional, organism-based; how it was run: as §1
[12] = test system: Rattus norvegicus; assay: Antiallodynic activity against von Frey hair mechanically stimulated neuropathic pain in Sprague-Dawley rat assessed as increase of response threshold at 500 nmol dosed intrathecally after 3 hrs relative to control; type: functional; how it was run: as §1
[13] = biological target: T1, Metabotropic glutamate receptor 2; assay: Antagonist activity at mGlu2 receptor expressed in CHO cells assessed as increase of cAMP level; type: functional, cell-based

T1 sequence (Q14416 whole entry): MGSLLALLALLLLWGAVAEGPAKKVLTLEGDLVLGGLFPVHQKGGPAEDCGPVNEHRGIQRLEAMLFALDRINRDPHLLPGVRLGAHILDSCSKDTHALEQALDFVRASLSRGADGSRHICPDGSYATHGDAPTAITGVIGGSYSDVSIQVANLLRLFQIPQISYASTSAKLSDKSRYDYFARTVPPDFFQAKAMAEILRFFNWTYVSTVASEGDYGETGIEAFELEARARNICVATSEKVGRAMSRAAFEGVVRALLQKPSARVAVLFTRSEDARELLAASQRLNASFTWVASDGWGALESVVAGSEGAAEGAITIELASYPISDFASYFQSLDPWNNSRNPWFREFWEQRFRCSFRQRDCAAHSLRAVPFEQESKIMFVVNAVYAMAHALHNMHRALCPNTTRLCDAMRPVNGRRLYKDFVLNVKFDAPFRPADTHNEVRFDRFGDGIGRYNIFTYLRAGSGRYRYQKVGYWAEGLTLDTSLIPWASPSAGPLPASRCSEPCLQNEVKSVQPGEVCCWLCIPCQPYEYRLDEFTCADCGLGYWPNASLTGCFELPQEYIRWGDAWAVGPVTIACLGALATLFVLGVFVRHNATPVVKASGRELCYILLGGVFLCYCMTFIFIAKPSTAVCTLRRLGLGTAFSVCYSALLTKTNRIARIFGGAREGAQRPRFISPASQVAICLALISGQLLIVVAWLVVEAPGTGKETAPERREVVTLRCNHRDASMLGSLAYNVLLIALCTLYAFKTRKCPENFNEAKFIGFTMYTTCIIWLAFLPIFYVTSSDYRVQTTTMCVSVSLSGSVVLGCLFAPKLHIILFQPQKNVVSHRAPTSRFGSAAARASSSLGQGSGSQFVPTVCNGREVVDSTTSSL
Metabotropic glutamate receptor 1, sequence (Q13255 whole entry): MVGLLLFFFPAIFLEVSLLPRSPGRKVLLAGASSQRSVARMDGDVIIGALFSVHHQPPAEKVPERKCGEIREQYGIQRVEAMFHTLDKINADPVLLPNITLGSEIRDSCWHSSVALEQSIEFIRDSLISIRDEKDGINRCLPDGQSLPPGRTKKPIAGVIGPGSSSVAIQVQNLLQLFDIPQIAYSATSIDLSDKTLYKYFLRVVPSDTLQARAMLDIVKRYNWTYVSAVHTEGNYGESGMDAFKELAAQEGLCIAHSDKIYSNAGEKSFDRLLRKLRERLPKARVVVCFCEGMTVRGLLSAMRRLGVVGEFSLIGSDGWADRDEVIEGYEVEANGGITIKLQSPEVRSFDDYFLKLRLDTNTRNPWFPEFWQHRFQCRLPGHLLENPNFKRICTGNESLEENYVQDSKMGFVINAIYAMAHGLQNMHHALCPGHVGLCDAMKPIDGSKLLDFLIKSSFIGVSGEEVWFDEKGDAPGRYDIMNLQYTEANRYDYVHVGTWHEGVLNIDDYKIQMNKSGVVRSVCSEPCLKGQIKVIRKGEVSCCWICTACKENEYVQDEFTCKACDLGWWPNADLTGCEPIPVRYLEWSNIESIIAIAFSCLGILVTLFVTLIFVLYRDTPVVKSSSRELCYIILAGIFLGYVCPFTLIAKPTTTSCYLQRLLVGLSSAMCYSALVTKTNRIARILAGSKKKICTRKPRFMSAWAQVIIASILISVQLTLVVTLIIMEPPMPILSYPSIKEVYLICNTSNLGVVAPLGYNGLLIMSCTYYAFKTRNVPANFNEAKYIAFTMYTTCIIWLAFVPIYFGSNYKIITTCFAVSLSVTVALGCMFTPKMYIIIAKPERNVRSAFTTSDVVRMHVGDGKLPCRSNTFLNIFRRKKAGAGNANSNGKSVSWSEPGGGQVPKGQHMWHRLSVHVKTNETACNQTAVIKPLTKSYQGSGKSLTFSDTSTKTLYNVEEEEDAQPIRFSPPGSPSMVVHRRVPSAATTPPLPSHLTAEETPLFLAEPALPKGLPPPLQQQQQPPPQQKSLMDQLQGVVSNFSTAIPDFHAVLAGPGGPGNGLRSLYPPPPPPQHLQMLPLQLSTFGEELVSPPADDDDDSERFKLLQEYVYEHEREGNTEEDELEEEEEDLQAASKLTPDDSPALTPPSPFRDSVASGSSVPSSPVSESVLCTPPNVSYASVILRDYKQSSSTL
Metabotropic glutamate receptor 4, sequence (Q14833 whole entry): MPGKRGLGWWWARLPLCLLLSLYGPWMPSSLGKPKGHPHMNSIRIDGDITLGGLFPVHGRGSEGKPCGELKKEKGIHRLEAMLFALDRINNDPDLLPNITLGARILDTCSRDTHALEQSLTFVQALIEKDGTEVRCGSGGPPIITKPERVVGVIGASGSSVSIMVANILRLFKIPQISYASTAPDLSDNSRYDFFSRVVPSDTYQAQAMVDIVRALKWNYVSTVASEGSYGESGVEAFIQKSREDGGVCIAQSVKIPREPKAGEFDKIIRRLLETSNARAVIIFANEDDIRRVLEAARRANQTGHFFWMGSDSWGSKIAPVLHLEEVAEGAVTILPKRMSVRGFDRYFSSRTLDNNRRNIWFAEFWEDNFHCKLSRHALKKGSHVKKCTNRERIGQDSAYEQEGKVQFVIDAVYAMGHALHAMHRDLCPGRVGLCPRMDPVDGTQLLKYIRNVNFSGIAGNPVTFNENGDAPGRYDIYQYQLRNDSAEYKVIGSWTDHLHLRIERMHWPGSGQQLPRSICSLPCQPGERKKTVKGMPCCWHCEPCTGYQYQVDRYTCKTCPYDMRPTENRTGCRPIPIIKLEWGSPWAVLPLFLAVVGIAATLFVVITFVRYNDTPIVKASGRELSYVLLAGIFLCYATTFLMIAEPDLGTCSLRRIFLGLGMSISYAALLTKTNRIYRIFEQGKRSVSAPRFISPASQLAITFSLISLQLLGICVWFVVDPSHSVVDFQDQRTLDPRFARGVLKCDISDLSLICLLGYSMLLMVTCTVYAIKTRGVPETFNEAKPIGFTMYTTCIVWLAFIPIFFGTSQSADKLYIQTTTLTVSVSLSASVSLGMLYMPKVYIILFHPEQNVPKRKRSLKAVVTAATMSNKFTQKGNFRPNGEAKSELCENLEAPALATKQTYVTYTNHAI

Row | Compound | Activity [1] | Activity [2] [g] | Activity [3] [g] | Activity [4] | IC50 [5] [µM] | IC50 [6] [µM] | IC50 [7] [µM] | EC50 [8] [µM] | EC50 [9] [µM] | EC50 [10] [µM] | Activity [11] | Activity [12] [g] | IC50 [13] [µM]
1 | N[C@H](C(=O)O)[C@@H]1[C@@H](C(=O)O)[C@@H]1C1CC1 (racemic) | inactive | 5 | 7.5 | Dose-dependent effect | > 100 | > 100 | > 100 | > 100 | 0.05 | > 100 | Active | 10 | 
2 | N[C@H](C(=O)O)[C@@H]1[C@@H](C(=O)O)[C@@H]1C1CCCCC1 (racemic) |  |  |  |  | > 100 | > 100 | > 100 | > 100 |  | > 100 |  |  | 62
3 | C[C@H]1[C@H](C(=O)O)[C@H]1[C@H](N)C(=O)O (racemic) |  |  |  |  |  |  |  | > 100 | 0.01 | > 100 |  |  | 
